Compound activity from PubChem.
In the library only some 1.4% were active in any assay of this set; here they are far more common.
SR-BI DiI inh – inhibitors of SR-BI mediated HDL lipid uptake, primary screen, ldlA[mSR-BI] cells, fluorescence, single point; Scavenger receptor class B member 1 (Mus musculus), Q61009; ldlA[mSR-BI] CHO cells, DiI-HDL uptake fluorescence, 3 h; inhibition, % at 12.5 µM; 320,000 tested, 0.96% active; AID 488896, 2010;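 active means mean replicate inhibition of at least 70% and a set share of replicates each scoring 70 or more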
SR-BI uptake up – activators of SR-BI mediated DiI-HDL uptake, primary screen, ldlA[mSR-BI] CHO cells, DiI fluorescence; activation, % at 12.5 µM; 320,000 tested, 0.096% active; 3 h; 100 = double the neutral-control signal; AID 504775, 2011;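 active means mean replicate activation of at least 60% and every replicate at or above 60%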
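Test system: SR-BI-overexpressing, LDLR-lacking CHO cells; Also added: labelled HDL, 10 µg/mL; Measured by: bottom-read cell fluorescence after medium removal, ex 550/em 595 nm; Timing: 3 h uptake period with compound, 37 °C; Buffer or medium: F12, 0.5% BSA, 25 mM HEPES; Doses: single compound concentration, delivered by pin transfer.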
PKA-R2B act – activators of PKA-R2B holoenzyme, primary screen, biochemical, fluorescence polarization, Cy5-IP20, human. PKA-R2B holoenzyme dissociation; R2B truncated from residue 108, S112A mutant; 0% DMSO only, 100% 113 µM cGMP. activation, % at 11.4 µM. 340,000 tested, 0.079% active;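 active means activation above a cutoff set at the mean over all compounds plus 3 SD, cut at about 18% in these data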;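 further: higher means more holoenzyme dissociation and a rise in polarization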
Target sequence (P31323 whole entry, looked up, other chains not shown, the tested form may be a part): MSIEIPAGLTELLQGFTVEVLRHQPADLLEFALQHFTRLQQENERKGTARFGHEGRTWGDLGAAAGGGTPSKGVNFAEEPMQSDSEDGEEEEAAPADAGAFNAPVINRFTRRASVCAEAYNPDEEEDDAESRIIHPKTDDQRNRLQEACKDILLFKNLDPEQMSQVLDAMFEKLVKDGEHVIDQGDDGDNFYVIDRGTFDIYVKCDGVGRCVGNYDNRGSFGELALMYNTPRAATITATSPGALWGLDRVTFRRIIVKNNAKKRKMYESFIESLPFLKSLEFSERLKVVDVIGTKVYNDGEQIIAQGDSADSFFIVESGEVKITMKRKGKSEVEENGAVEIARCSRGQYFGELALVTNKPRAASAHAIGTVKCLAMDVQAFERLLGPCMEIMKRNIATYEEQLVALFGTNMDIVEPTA
Vif imaging – HIV Vif self-association inhibitors, primary screen, imaging, HEK293T, single point; inhibition, % at 7.49 µM; HEK293T cells, Vif self-association by quenched fluorescence, 24 h; 340,000 tested, 0.35% active; in the data active means inhibition above about 50%, passing the limit was not always enough
PKA-R1A act – activators of PKA-R1A holoenzyme, primary screen, biochemical, fluorescence polarization, Cy5-IP20, bovine R1A, mouse PKAc | PKA-R1A dissociation; scaled: DMSO 0%, 113 µM cGMP 100% | activation, % at 11.4 µM | 340,000 tested, 0.083% active | AID 504707, 2011;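 active means percent activation above the mean of all tested compounds plus 3 SD, cut at about 19% in these data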;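 further: higher means more PKAc released from R1A so a rise in polarization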
Of the large screens only hits and unclear results are named; the others gave an inactive call; ! = not confirmed by another sample.

COCCNC(=O)C1(C)CCN(C(=O)c2cccc(C)c2C)C1 (centres undefined)	none (no result: SR-BI DiI inh, SR-BI uptake up, PKA-R2B act, PKA-R1A act)
NCCCC[C@H](N[C@@H](CCc1ccccc1)C(=O)O)C(=O)N1CCC[C@H]1C(=O)O	Vif imaging 79!
CCOc1ccc2nc(NCCNC(=O)Nc3cccc(C)c3)c(C#N)cc2c1	none
Cc1ccc(S(=O)(=O)Nc2ccc3c(c2)C(=O)N([C@H](C)CO)C[C@H](C)[C@@H](CN(C)Cc2ccc(-c4ccccc4)cc2)O3)cc1	SR-BI uptake up 76
CCOC(=O)[C@@H]1CSCCS(=O)(=O)N1	none
CCOc1cc(NC(=S)Nc2ccccc2)c(OCC)cc1NC(=O)c1ccc(OC)cc1	SR-BI DiI inh 89
CCCc1ccc(-c2cc(C(=O)N/N=C/c3ccc([N+](=O)[O-])o3)c3ccccc3n2)cc1	SR-BI DiI inh 95
Cc1oc2nc(SCC(=O)NC3CCCCC3)nc(N)c2c1C	SR-BI uptake up 389
COc1ccccc1CNC(=O)C(=O)c1cn(CC(=O)N2CCCC2)c2ccccc12	SR-BI DiI inh 78 (no result: SR-BI uptake up, Vif imaging)
CCCCn1c(SCC(=O)Nc2nnc(C(C)C)s2)nc2c1c(=O)n(C)c(=O)n2C	Vif imaging 52
COc1ccc(C(=O)Nc2ccccc2N2CCOCC2)cc1Br	SR-BI DiI inh 80
COCCSc1nnc(NS(=O)(=O)c2ccc(C)cc2)s1	none
CCOc1cc(/C=N/NC(=O)C(C)Sc2ccccc2)ccc1O (centres undefined)	none
Cc1ccc(S(C)(=O)=O)cc1C(=O)Nc1cccc(S(=O)(=O)N2CCCCCC2)c1	SR-BI DiI inh 80
N#CCSc1nc2ccccc2c(=O)n1CCCC(=O)NCc1ccco1	none
CC1CCN(C(=O)c2ccccc2SCC(=O)NCC2CCCCC2)CC1	SR-BI uptake up 588
COc1ccc(-c2oc3ccc(-c4ccc5c(c4)OCO5)cc3c2C#CC2(O)CCCCC2)cc1	SR-BI DiI inh 84
COc1cccc(Nc2nc(-c3cccs3)nc3ccccc23)c1	none
O=C(CSc1nnc(COc2ccccc2)o1)N1CCN(c2ccccc2)CC1	none
Cn1c(NC(=O)c2cccc(Cn3cc(Cl)cn3)c2)nc2ccccc21	none
CC(C)C[C@@H](CN)NC(=O)c1nc[nH]c1C(=O)N[C@@H](CC(C)C)C(=O)CNC[C@H](C)NC(=O)c1nc[nH]c1C(=O)N[C@@H](CC(=O)O)C(=O)O	none
Cc1ccc(C(=O)N/C(=C\c2ccc(-c3cccc([N+](=O)[O-])c3)o2)C(=O)NCCCN2CCOCC2)cc1	SR-BI DiI inh 78
c1cc2c(cc1Nc1nc(-c3ccc4c(c3)OCO4)cs1)OCCO2	none
COc1ccccc1-c1oc2ccccc2c1-c1ccc2cc[nH]c2c1	SR-BI DiI inh 80
C=CC[n+]1c(/C=C2\C=Cc3cc(C)ccc3N2CC)ccc2ccccc21	SR-BI DiI inh 80
CCCCCCOC(=O)C(C#N)c1nc2ccccc2nc1N1CCOCC1 (centres undefined)	Vif imaging 182
O=C(Nc1ccc(N2CCCC2)cc1)c1ccc(Br)cc1	SR-BI DiI inh 76
Cc1cc2c(cc1S(=O)(=O)C(C)CC(=O)NCc1ccco1)OCC(=O)N2 (centres undefined)	none
O=c1oc2ccccc2c2c1nnn2CCO	none
CCc1ccc(N=c2c([N+](=O)[O-])nn(-c3ccccc3)n2O)cc1	none (no result: Vif imaging)
CC(=O)NCCNc1nc(NCC2CC2)nc2cc(-c3ccccc3)sc12	none (no result: SR-BI DiI inh, SR-BI uptake up, PKA-R2B act, PKA-R1A act)
O=C(NNC(=O)c1ccccc1O)c1cc2ccccc2o1	SR-BI DiI inh 145
COc1ccccc1C(=O)Nc1cccc(NC(=O)c2ccccc2OC)n1	none
CC(C)(C)OC(=O)NC1CC2CCCC(C1)N2Cc1ccccc1 (centres undefined)	none
O=C(/C=C/c1ccco1)Nc1cc(Cl)ccc1C(=O)O	none (no result: SR-BI DiI inh, SR-BI uptake up)
CC(=O)Nc1ccc(NC(=O)C(C)OC(=O)/C(C#N)=C/c2ccc(N(C)C)cc2)cc1 (centres undefined)	Vif imaging 124
O=C(c1ccccc1)N1CCN(c2ccc([N+](=O)[O-])c(NCC3CCCO3)c2)CC1 (centres undefined)	none
